Assay results from article PMC7719619 (Angewandte Chemie (International ed. in English), 2020).
≈ marks a conversion by molar mass, not a printed value. Square brackets hold non-standard residues; d marks the D form. Peptide text beside a SMILES is read from it. Gly(N-CH2-oxan-4-yl) = O=C(O)CNCC1CCOCC1; NCyclohexylmethylGly = O=C(O)CNCC1CCCCC1; NMeL = CN[C@@H](CC(C)C)C(=O)O; NMeA = CN[CH](C)C(=O)O; NEtG = CCNCC(=O)O

Experiments:
physchem = assay type: physicochemical
[1] = assay type: in vitro ADME; conditions: microsomes
MDCK permeability = assay type: in vitro ADME; conditions: dog
P-gp = P-gp (Homo sapiens, UniProt P08183); assay: P-gp efflux ratio; assay type: in vitro ADME; conditions: not told
Sequence of P-gp (P08183 whole entry): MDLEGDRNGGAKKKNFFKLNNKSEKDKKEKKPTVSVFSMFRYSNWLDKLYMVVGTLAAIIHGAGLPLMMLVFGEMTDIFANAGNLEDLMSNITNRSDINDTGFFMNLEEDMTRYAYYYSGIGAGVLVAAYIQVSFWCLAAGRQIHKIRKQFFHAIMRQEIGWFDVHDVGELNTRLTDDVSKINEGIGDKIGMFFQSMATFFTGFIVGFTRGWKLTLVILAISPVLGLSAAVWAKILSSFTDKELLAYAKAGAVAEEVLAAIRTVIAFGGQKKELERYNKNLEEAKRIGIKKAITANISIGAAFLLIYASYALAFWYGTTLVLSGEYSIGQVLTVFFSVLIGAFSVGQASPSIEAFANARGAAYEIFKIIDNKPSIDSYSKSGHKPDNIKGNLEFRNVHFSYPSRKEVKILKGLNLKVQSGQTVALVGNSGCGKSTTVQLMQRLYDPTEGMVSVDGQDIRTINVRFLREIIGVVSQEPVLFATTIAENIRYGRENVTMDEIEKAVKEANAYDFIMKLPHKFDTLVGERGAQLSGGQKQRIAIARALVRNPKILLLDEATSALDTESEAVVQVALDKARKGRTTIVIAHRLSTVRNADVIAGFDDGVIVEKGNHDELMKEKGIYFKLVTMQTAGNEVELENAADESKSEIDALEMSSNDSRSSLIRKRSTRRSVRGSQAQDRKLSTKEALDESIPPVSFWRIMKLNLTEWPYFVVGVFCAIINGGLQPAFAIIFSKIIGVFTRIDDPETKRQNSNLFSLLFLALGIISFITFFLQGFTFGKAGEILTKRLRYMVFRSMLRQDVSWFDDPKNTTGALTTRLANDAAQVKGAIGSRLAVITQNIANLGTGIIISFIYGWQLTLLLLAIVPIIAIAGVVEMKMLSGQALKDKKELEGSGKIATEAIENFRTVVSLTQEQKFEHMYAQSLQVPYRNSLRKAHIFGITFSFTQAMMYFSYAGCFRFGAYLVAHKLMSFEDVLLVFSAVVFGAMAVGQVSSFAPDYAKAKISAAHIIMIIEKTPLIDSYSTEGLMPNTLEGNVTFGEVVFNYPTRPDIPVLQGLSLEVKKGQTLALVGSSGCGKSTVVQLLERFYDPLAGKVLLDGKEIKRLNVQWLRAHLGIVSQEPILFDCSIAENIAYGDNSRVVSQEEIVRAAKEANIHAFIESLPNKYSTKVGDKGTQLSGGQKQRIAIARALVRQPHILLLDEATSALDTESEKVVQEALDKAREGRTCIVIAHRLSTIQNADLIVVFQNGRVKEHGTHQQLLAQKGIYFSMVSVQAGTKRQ

[2] = assay type: in vitro ADME; conditions: serum
oral bioavailability = assay type: in vivo; conditions: mouse; for bioavailability: in vivo, po, Oral bioavailability, No inhib., no inhibitors, mean (two individual values)
Procedure, shortened: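 Oral dosing in mice with no pretreatment by CYP or P-gp inhibitor. Oral bioavailability (F) reported as the mean of two independent experiments, with the individual values also given.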

[3] = pH 6.8, aqueous solubility at pH 6.8

aq. sol. pH 1.2 (physchem; pH 1.2) [μg/mL] | aq. sol. pH 6.8 (physchem) [μg/mL] | solubility (physchem; [3]) [µg/mL] | microsomal stability [1] [%] | solubility (physchem; pH 1.2, aq. sol. pH 1.2) [µg/mL] | solubility (physchem; pH 6.8, aq. sol. pH 6.8) [µg/mL] | Papp (MDCK permeability) [×10⁻⁶ cm/s] | efflux ratio (P-gp) | fraction unbound [2] | bioavailability (oral bioavailability) [%] | oral BA (F) (oral bioavailability; 3 mg/kg, no CYP or P-gp inhibition) [%] | Compound
210 | 210 | 210 (≈ 193 µM) | 53 | – | – | – | – | – | – | – | CCN1CC(=O)N[C@@H](CC(C)C)C(=O)N2CCC[C@@H]2C(=O)N(C)[C@@H](CC(C)C)C(=O)N[C@@H](C)C(=O)N(CC2CCCCC2)CC(=O)N[C@@H](Cc2ccccc2)C(=O)N2CCC[C@@H]2C(=O)N(C)[C@@H](CC(C)C)C(=O)N[C@@H](C)C1=O [B08] (cyclo([NEtG]L[dP][NMeL]A[NCyclohexylmethylGly]F[dP][NMeL]A))
– | – | 7 (≈ 6.43 µM) | 33 | 2.5 (≈ 2.29 µM) | 6.8 (≈ 6.24 µM) | 24.7 | 8.5 | < 0.002 | 5 | – | CCN1CC(=O)NC(CC(C)C)C(=O)N(C)C(C)C(=O)NC(CC(C)C)C(=O)N2CCCC2C(=O)N(CC2CCCCC2)CC(=O)NC(CC(C)C)C(=O)N(C)C(C)C(=O)NC(Cc2ccccc2)C(=O)N2CCCC2C1=O (stereo not drawn) [A08] (cyclo([NEtG]L[NMeA]LP[NCyclohexylmethylGly]L[NMeA]FP); configuration not given here)
– | 640 | – | 67 | 590 (≈ 541 µM) | – | – | 46.9 | 0.02 | 2 | – | CCN1CC(=O)N[C@@H](CC(C)C)C(=O)N(C)[C@@H](C)C(=O)N[C@@H](CC(C)C)C(=O)N2CCC[C@@H]2C(=O)N(CC2CCOCC2)CC(=O)N[C@@H](CC(C)C)C(=O)N(C)[C@@H](C)C(=O)N[C@@H](Cc2ccccc2)C(=O)N2CCC[C@@H]2C1=O [A09] (cyclo([NEtG]L[NMeA]L[dP][Gly(N-CH2-oxan-4-yl)]L[NMeA]F[dP]))
– | 2200 | – | 90 | 2100 (≈ 1920 µM) | – | – | – | – | 1 | – | CCN1CC(=O)N[C@@H](CC(C)C)C(=O)N2CCC[C@@H]2C(=O)N(C)[C@@H](CC(C)C)C(=O)N[C@@H](C)C(=O)N(CC2CCOCC2)CC(=O)N[C@@H](Cc2ccccc2)C(=O)N2CCC[C@@H]2C(=O)N(C)[C@@H](CC(C)C)C(=O)N[C@@H](C)C1=O [B09] (cyclo(A[NEtG]L[dP][NMeL]A[Gly(N-CH2-oxan-4-yl)]F[dP][NMeL]))
– | 1900 | – | 64 | 1800 (≈ 1770 µM) | – | 0.4 | 6.4 | 0.31 | 1 | 1 | CCN1CC(=O)NC(CC(C)C)C(=O)N(C)C(C)C(=O)NC(CC(C)C)C(=O)N2CCCC2C(=O)N(CC2CCOCC2)CC(=O)NC(CC(C)C)C(=O)N(C)C(C)C(=O)NC(C)C(=O)N2CCCC2C1=O (stereo not drawn) [A03] (cyclo([NEtG]L[NMeA]LP[Gly(N-CH2-oxan-4-yl)]L[NMeA]AP); configuration not given here)
